# Reference: PMC4832564 (Amyloid : the international journal of experimental and …, 2015)
# Like-named read-outs stand apart in the source and are kept apart here. Where no end group is shown, it is not given here.
# Columns and labels:
# systemic AA amyloid = assay type: in vivo, mouse; conditions: mice with systemic visceral AA amyloidosis, 2 h post-injection iv; triplicate
# [1] = mouse, in vivo, iv
# [2] = test system: synthetic rVλ6Wil fibrils; assay type: binding, human; conditions: for % bound relative to no inhibitor: 50 μg rVλ6Wil fibrils, mean of duplicate experiments
# Method in brief: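 ¹²⁵I-p5 or ¹²⁵I-RAGE VC1 (chloramine T iodination) pre-incubated 30 min RT with AGE-BSA, BSA, enoxaparin or E. coli-expressed human S100B (100, 4 or 1 μM). 50 μg fibrils from E. coli-made rVλ6Wil then added in PBS/0.05% tween 20 (S100B: TBS with 1 mM CaCl₂) and rotated 1 h RT. Spun twice at 16 000 × g, 10 min each. Pellet and supernatant gamma-counted; % bound relative to no inhibitor; mean of duplicate experiments.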
# [3] = test system: heparin and synthetic amyloid fibrils; conditions: cited from earlier work
# [4] = target: Synthetic amyloid fibrils of human islet amyloid polypeptide (IAPP) (human) (UniProt P10997); test: co-sedimentation
# [5] = target: Synthetic amyloid fibrils of the recombinant λ6 variable domain from patient Wil (rVλ6Wil) (human); test: co-sedimentation
# [6] = target: Synthetic amyloid fibrils of the recombinant λ6 variable domain from patient Wil (rVλ6Wil) (human); test: co-sedimentation; remark: listed apart in the source
# [7] = target: Synthetic amyloid fibrils of Aβ(1–40); test: co-sedimentation
# Synthetic amyloid fibrils of human islet amyloid polypeptide (IAPP) (human), sequence (P10997 34-70): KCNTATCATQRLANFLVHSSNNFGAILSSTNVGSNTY
molecule,measurement,setting,value
99mTc-p5: peptide p5 radiolabeled with 99mTc (CGGYSKAQKAQAKQAKQAQKAQKAQAKQAKQ; also: 99mTc radiolabel),distribution of radiotracer by SPECT/CT in AA mice,systemic AA amyloid,coincident retention of both radiotracers in the amyloid-laden liver and spleen
same,"T:M ratio, Heart",[1],2.75
same,"T:M ratio, L. Kidney",[1],659.97
same,"T:M ratio, Liver",[1],12.44
same,"T:M ratio, Low. Intestine",[1],14.55
same,"T:M ratio, Muscle",[1],1.00
same,"T:M ratio, Pancreas",[1],3.92
same,"T:M ratio, R. Kidney",[1],711.82
same,"T:M ratio, Spleen",[1],4.65
same,"T:M ratio, Stomach",[1],9.62
same,"T:M ratio, Up. Intestine",[1],8.88
125I-p5: peptide p5 radioiodinated with 125I (CGGYSKAQKAQAKQAKQAQKAQKAQAKQAKQ; also: 125I radiolabel),% bound relative to no inhibitor,[2]; PBS,100.0%
same,% bound relative to no inhibitor,[2]; TBS with 1 mM CaCl2,76.5%
CGGYSKAQKAQAKQAKQAQKAQKAQAKQAKQ [p5],decrease in binding to fibrils on addition of BSA,"[2]; 125I-labelled, BSA added (100 μM in Table 1)",~ 30%
same,decrease in binding with the synthetic amyloid fibrils,"[2]; 125I-labelled, Enoxaparin 100 μM",13%
same,decrease in binding to fibrils on addition of S100B,"[2]; 125I-labelled, human recombinant S100B, in the presence of 1 mM CaCl2",20%
same,reduction of reactivity with rVλ6Wil fibrils,"[2]; 125I-labelled, pre-incubation with AGE-BSA at 100 μM",~ 90%
GGGYSRAQRAQARQARQAQRAQRAQARQARQ [p5R],affinity relative to p5,[3],higher affinity for both heparin and synthetic amyloid fibrils
Recombinant human RAGE VC1 (soluble recombinant variable and constant-1 domains of RAGE) (domain or fragment),% reduction of ^125I-p5R binding to IAPP fibrils,[4],70%
same,% reduction of ^125I-p5 binding to IAPP fibrils,[4],90%
same,"% bound relative to no inhibitor (no inhibitor, PBS)",[5],100%
same,"% bound relative to no inhibitor (no inhibitor, TBS with 1 mM CaCl2)",[5],102%
same,"% bound relative to no inhibitor, with 4 μM enoxaparin",[5],102%
same,"% bound relative to no inhibitor, with 100 μM enoxaparin",[5],94%
"GGGYSRAQRAQARQARQAQRAQRAQARQARQ (also: radioiodinated (125I, chloramine T)) [Peptide p5R]",% bound to the fibril pellet,[6],> 50%
same,% bound to the fibril pellet,[7],> 50%
CGGYSKAQKAQAKQAKQAQKAQKAQAKQAKQ (not fully specified; also: 99mTc-labeled in imaging studies) [Peptide p5],"% bound relative to no inhibitor (no inhibitor, PBS)",[6],100%
same,"% bound relative to no inhibitor (no inhibitor, TBS with 1 mM CaCl2)",[6],76.5%
same,"% bound relative to no inhibitor, with 4 μM enoxaparin",[6],97.6%
same,"% bound relative to no inhibitor, with 100 μM enoxaparin",[6],87.4%
same,% bound to the fibril pellet,[6],> 50%
same,% bound to the fibril pellet,[7],> 50%
